Experimental data reported in PubChem BioAssay AID504390 (Broad Institute, 2011).
The source made the active and inactive calls.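 Rule for the calls: active = signal-lowering compounds whose fitted half-maximal concentration is at most ten times the top tested dose; inconclusive = flat fit at 30 to 70% inhibition, or poor fit; inactive = the rest.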

Key:
[1] = yeast GRE-lacZ reporter Hsp90 inhibition – S. cerevisiae, luminescence, dry powder, set 2, dose response (AID 504390); settings: S. cerevisiae GRE-lacZ reporter, Hsp90 function, luminescence; at 26 µM (top of the series)
Method in brief: (§1)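 Material: Saccharomyces yeast reporter strain, glucocorticoid response element driving β-galactosidase | Buffer or medium: SD-ADE yeast medium | Probe or stimulus: DOC steroid, 20 µM stock | Dosing: Compounds delivered by pin transfer | Times: 75 min treatment at 30 °C with agitation | Technique: β-galactosidase luminescence after 25 min development at 30 °C | Benchmarks: Radicicol 5 µM as positive control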

[2] = test system: S. cerevisiae GRE-lacZ reporter, Hsp90 function, luminescence; experiment: as above
Method in brief: as §1

Row | SMILES | activity change, negative = inhibition [1] | AC50 [2]
1 | O=C(O)Cn1c2ccccc2c2nc3n(c(=O)c21)CCS3 | 10.8% (inactive) | –
2 | CN1CCN(C(=O)Cn2c3ccccc3c3nc4n(c(=O)c32)CCS4)CC1 | 52.6% (inactive) | –
3 | O=C(Cn1c2ccccc2c2nc3n(c(=O)c21)CCS3)N1CCC(F)(F)C1 | 29.5% (inactive) | –
4 | c1ccc(-c2nn(Cc3nnco3)c3ccccc23)cc1 | -30.7% (inactive) | –
5 | O=C(Cn1c2ccccc2c2nc3n(c(=O)c21)CCS3)N1CC=CC1 | 20.7% (inactive) | –
6 | COC(=O)Cn1nc(C2CC2)c2ccccc21 | -20.4% (inactive) | –
7 | COC(=O)Cn1nc(-c2cccc(C)c2)c2ccccc21 | – | 3.59 µM
8 | O=C(Cn1c2ccccc2c2nc3n(c(=O)c21)CCS3)N1CCCC1 | -14.7% (inactive) | –
9 | O=C(Cn1c2ccccc2c2nc3n(c(=O)c21)CCS3)N1CCCCC1 | – | 26.1 µM
10 | COC(=O)Cn1nc(-c2ccccc2)c2cccnc21 | – | 25.8 µM
11 | COC(=O)Cn1nc(C(C)(C)C)c2ccccc21 | – | 20.7 µM
12 | COC(=O)Cn1nc(C2CCCCC2)c2ccccc21 | – | 3.56 µM
13 | CC1(O)CN(C(=O)Cn2c3ccccc3c3nc4n(c(=O)c32)CCS4)C1 | 25.6% (inactive) | –
14 | O=C(Cn1c2ccc(F)cc2c2nc3n(c(=O)c21)CCS3)N1CCCC1 | 39.4% (inactive) | –
15 | O=C(Cn1c2ccccc2c2nc3n(c(=O)c21)CCS3)N1CCC(F)(F)CC1 | 4.34% (inactive) | –
16 | COC(=O)Cn1nc(-c2cccc(OC)c2)c2ccccc21 | – | 4.18 µM
17 | CCc1nn(CC(=O)OC)c2ccccc12 | 35.3% (inactive) | –
18 | COC(=O)n1nc(-c2ccccc2)c2ccccc21 | 10.4% (inactive) | –
